Experimental data from ChEMBL document CHEMBL2069235, “Synthesis and biological evaluation of tyrosine modified analogues of the α4β7 integrin inhibitor biotin-R₈ERY” (Bioorg Med Chem, 2012).
The source made the active and inactive calls. The rule behind the calls is not given here. *1 amine or outer side, *2 acyl side, *3 side chain or, on linkers, in order; H or OH if unused. Where a SMILES comes first, the peptide text is derived from it. [ ]: non-standard residue; d: D form. The star is where a group is joined. X2 = CCc1ccc(-c2ccc(C[C@H](N[*:1])C(=O)[*:2])cc2)cc1; Biotin = O=C1N[C@H]2[C@H](CS[C@H]2CCCCC(=O)*)N1; X1 = O=C([C@H](Cc1ccc(C2CCCCC2)cc1)N[*:1])[*:2]; Bip = N[C@@H](Cc1ccc(-c2ccccc2)cc1)C(=O)O

Tests used:
Type in all cases: cell-based
[1] = biological target: T1, Integrin alpha-4/beta-7 (Mus musculus) (UniProt Q00651+P26011); assay: Inhibition of alpha4beta7 assessed as inhibition of Mn(2+)-activated adhesion of mouse TK-1 T cells to mouse MAdCAM-1 at 50 uM incubated for 1 hr by cell adhesion assay
Summary of the method: (§1)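 TK-1 cells (mouse AKR/Cum α4β7+/α4β1− CD8 T lymphoma), grown at 37 °C in RPMI 1640 with 10% FCS and 0.05 mM β-mercaptoethanol, were washed and held 1 h at room temperature in HBSS/10 mM Hepes with peptide. They were then activated with 2 mM MnCl₂ and added at 10⁶ cells/well to glass slides coated with mouse MAdCAM-1-Fc (10 μg/ml, FBS-blocked). Adhesion ran 30 min.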

[2] = biological target: T1, Integrin alpha-4/beta-7 (Mus musculus); assay: Inhibition of alpha4beta7 assessed as inhibition of Mn(2+)-activated adhesion of mouse TK-1 T cells to mouse MAdCAM-1 at 25 uM incubated for 1 hr by cell adhesion assay; summary of the method: as §1
Integrin alpha-4/beta-7 = biological target: T2, Integrin alpha-4/beta-7 (Mus musculus, UniProt P26011+Q00651); assay: Inhibition of alpha4beta7 assessed as inhibition of Mn(2+)-activated adhesion of mouse TK-1 T cells to mouse MAdCAM-1 incubated for 1 hr by cell adhesion assay
T2 sequence (Q00651 whole entry): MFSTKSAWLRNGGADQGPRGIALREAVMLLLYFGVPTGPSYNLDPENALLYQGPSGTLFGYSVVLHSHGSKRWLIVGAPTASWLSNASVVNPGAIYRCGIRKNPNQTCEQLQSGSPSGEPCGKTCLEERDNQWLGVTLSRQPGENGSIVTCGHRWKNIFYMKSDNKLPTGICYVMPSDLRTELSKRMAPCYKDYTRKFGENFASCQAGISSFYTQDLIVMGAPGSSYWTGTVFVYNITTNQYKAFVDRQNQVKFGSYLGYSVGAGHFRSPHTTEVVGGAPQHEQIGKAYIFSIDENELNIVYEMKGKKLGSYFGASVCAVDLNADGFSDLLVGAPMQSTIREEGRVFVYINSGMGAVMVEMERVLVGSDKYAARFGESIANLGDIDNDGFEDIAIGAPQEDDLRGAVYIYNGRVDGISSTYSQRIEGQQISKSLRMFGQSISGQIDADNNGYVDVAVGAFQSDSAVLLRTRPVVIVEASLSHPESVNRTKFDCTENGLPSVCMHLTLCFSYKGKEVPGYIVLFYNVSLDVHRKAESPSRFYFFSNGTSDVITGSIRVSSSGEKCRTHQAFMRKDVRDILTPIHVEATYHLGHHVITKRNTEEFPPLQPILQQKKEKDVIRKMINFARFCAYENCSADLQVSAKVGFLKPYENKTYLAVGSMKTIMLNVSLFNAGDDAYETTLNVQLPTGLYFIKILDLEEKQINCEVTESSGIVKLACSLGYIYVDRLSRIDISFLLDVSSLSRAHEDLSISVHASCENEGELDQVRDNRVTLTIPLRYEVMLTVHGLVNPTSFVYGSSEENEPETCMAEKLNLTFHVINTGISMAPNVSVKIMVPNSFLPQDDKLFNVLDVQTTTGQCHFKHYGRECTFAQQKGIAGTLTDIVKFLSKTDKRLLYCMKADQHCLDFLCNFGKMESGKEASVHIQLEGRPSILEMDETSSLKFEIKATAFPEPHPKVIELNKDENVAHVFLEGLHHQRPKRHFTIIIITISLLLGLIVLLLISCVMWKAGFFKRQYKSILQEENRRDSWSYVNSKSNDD
T2 sequence (P26011 whole entry): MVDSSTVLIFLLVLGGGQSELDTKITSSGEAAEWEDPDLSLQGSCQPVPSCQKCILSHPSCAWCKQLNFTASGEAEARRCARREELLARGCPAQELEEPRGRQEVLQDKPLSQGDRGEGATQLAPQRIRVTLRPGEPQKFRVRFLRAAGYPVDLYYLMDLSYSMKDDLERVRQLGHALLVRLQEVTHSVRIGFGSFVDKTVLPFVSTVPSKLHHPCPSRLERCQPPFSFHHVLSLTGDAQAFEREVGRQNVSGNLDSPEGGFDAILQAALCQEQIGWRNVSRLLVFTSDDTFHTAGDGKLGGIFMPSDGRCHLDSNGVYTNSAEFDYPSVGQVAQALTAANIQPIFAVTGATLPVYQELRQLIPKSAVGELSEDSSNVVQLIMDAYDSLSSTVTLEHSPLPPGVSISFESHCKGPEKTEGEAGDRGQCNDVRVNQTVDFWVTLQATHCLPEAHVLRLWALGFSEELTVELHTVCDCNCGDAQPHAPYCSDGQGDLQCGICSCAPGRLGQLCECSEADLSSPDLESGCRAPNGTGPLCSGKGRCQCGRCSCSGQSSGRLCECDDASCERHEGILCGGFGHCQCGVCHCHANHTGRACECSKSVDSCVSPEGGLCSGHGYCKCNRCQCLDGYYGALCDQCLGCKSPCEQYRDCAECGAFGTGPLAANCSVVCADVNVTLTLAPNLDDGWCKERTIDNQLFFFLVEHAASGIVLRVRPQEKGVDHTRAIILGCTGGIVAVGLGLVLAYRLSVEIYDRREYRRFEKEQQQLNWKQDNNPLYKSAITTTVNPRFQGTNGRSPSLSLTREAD
Summary of the method: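 TK-1 cells (mouse AKR/Cum CD8+ α4β7+/α4β1− T lymphoma), cultured at 37 °C in RPMI 1640 with 10% FCS and 0.05 mM β-mercaptoethanol. HBSS/10 mM Hepes buffer; cells preincubated with peptide 1 h at room temperature, then activated with MnCl2 to 2 mM. Added at 10⁶ cells/well to glass slides coated with mouse MAdCAM-1-Fc (10 µg/ml, 4 °C overnight, FBS-blocked); adhesion 30 min at room temperature.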

[3] = biological target: T1, Integrin alpha-4/beta-7 (Mus musculus); assay: Inhibition of alpha4beta7 assessed as inhibition of Mn(2+)-activated adhesion of mouse TK-1 T cells to mouse MAdCAM-1 at 100 uM incubated for 1 hr by cell adhesion assay; summary of the method: as §1
[4] = biological target: T1, Integrin alpha-4/beta-7 (Mus musculus); assay: Inhibition of alpha4beta7 assessed as inhibition of Mn(2+)-activated adhesion of mouse TK-1 T cells to mouse MAdCAM-1 at <5 to 10 uM incubated for 1 hr by cell adhesion assay; summary of the method: as §1

Row | SMILES | inhibition [1] [%] | inhibition [2] | IC50 (Integrin alpha-4/beta-7) [µM] | inhibition [3] [%] | inhibition [4]
1 | N=C(N)NCCC[C@H](NC(=O)CCCC[C@@H]1SC[C@@H]2NC(=O)N[C@@H]21)C(=O)N[C@@H](CCCNC(=N)N)C(=O)N[C@@H](CCCNC(=N)N)C(=O)N[C@@H](CCCNC(=N)N)C(=O)N[C@@H](CCCNC(=N)N)C(=O)N[C@@H](CCCNC(=N)N)C(=O)N[C@@H](CCCNC(=N)N)C(=O)N[C@@H](CCCNC(=N)N)C(=O)N[C@@H](CCC(=O)O)C(=O)N[C@@H](CCCNC(=N)N)C(=O)N[C@@H](Cc1ccc(-c2ccccc2)cc1)C(=O)O (Biotin-RRRRRRRRER[Bip]-OH) | 80.2 | Active | 7.3 | 91.3 | Active
2 | N=C(N)NCCC[C@H](NC(=O)[C@H](CCCNC(=N)N)NC(=O)[C@H](CCCNC(=N)N)NC(=O)[C@H](CCCNC(=N)N)NC(=O)[C@H](CCCNC(=N)N)NC(=O)[C@H](CCCN=C(N)N)NC(=O)[C@H](CCCN=C(N)N)NC(=O)[C@H](CCCN=C(N)N)NC(=O)CCCC[C@@H]1SC[C@@H]2NC(=O)N[C@@H]21)C(=O)N[C@@H](CCC(=O)O)C(=O)N[C@@H](CCCN=C(N)N)C(=O)N[C@@H](Cc1ccc(C2CCCCC2)cc1)C(=O)O (Biotin-RRRRRRRRER[X1]-OH) |  |  | 19 |  | 
3 | CCc1ccc(-c2ccc(C[C@H](NC(=O)[C@H](CCCNC(=N)N)NC(=O)[C@H](CCC(=O)O)NC(=O)[C@H](CCCNC(=N)N)NC(=O)[C@H](CCCNC(=N)N)NC(=O)[C@H](CCCNC(=N)N)NC(=O)[C@H](CCCNC(=N)N)NC(=O)[C@H](CCCNC(=N)N)NC(=O)[C@H](CCCNC(=N)N)NC(=O)[C@H](CCCNC(=N)N)NC(=O)[C@H](CCCNC(=N)N)NC(=O)CCCC[C@@H]3SC[C@@H]4NC(=O)N[C@@H]43)C(=O)O)cc2)cc1 (Biotin-RRRRRRRRER[X2]-OH) | 58 | Active | 14.3 | 74.2 | Active
